Source: PubChem
In the library only some 2.9% were active in any assay of this set; here they are far more common.
Runt-CBFb FRET – inhibitors of human RUNX1 Runt domain binding to CBFb | Cerulean-Runt/Venus-CBFb FRET ratio 530/480, 1 h | inhibition, % at 20 µM | 0.46% of 220,000 active;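 active = inhibition over about 50% at 20 µM in the single-dose screen, limit read from the data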;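 also: 0% = DMSO wells and 100% = excess unlabeled CBFb competitor control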
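Buffer or medium: Tris pH 7.5 buffer with BSA. Assay system: Cerulean-labeled Runt domain protein. Amount: each fluorescent fusion protein 100 nM. Read-out basis: loss of energy transfer signal. Incubation: 1 h compound exposure, room temperature. Probe or stimulus: Venus-CBFb binding partner, 100 nM. Detection: FRET, excitation 422 nm, emission at 530 and 480 nm.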
PfM18AAP inh – blocks P. falciparum M18 aspartyl aminopeptidase | recombinant PfM18AAP, H-Glu-NHMec fluorogenic cleavage | inhibition, % at 7.35 µM | 1.2% of 290,000 active;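 active = inhibition above the campaign mean inhibition over all tested compounds plus 3 SD, cut at about 28% in these data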;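 also: 0% = plate median of test compound wells and 100% = 2 mM ZnCl2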
Hck-Nef inh – blocks Nef-activated human Hck kinase; P08631; 0.68% of 220,000 active; AID 463187; Recombinant Hck-YEEI plus Nef, Z-Lyte FRET kinase assay; inhibition, % at 20 µM;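 active = Hck-Nef kinase inhibition above about 50%, limit read from the data; inactive = inhibition below that limit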;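 also: 0% = DMSO with Hck plus Nef and 100% = Hck alone without Nef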
Target sequence (P08631 whole entry, looked up): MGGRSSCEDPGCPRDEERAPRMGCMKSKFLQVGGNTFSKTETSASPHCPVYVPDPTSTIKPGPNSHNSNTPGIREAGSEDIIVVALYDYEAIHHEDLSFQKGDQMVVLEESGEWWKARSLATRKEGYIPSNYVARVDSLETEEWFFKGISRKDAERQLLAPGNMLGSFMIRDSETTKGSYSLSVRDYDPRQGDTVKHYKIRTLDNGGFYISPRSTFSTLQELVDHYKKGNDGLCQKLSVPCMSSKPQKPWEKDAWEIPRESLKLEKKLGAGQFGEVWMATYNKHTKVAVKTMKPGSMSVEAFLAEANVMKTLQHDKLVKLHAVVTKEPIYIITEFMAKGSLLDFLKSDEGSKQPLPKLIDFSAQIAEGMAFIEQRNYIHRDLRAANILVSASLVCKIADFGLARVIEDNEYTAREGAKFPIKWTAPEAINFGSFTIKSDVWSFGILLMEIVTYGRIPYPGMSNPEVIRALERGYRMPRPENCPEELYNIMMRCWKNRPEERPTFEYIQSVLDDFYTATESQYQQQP
RBBP9 inhibitor – inhibitors of human serine hydrolase RBBP9 | inhibition, % at 7.94 µM | O75884 | recombinant RBBP9, FP-Rh probe fluorescence polarization | 0.2% of 220,000 active;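 active = inhibition above the campaign mean of all tested compounds plus 3 SD, cut at about 14% in these data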;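 also: plate controls were DMSO wells with RBBP9 for no effect and wells lacking RBBP9 protein for full effect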
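Material: RBBP9 protein. Amount: RBBP9 at 2.5 µM in dispensed solution, before mixing. Schedule: 30 min then 45 min, 25 °C. Medium: Tris buffer pH 8.0, NaCl, Pluronic. Measured by: fluorescence polarization. Measure: percent inhibition from mP, scaled between DMSO and no-protein wells. Replication: one well per compound.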
Runt-SMMHC FRET – Runt domain-CBFb-SMMHC interaction inhibition; Q01196+Q13951; inhibition, % at 20 µM; 0.74% of 220,000 active; Cerulean-Runt/Venus-CBFb-SMMHC FRET ratio 530/480, 1 h;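 active = mean inhibition across duplicate retests at 20 µM reaching about 50%, limit read from the data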;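 also: 0% = DMSO wells and 100% = wells with excess untagged CBFb-SMMHC; inhibitors lower the FRET ratio by blocking Runt binding to CBFb-SMMHC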
RanGTP-Impb inh – inhibitors of RanGTP-importin-beta interaction, primary screen, biochemical, FRET, CFP-Ran, YFP-importin-beta, homogeneous. cell-free CFP-Ran/YFP-importin-beta FRET ratio. 1.1% of 300,000 active. inhibition, % (test concentration not listed). AID 2216;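 active = more than half of the replicate wells show a fall in the fluorescence ratio signal beyond about 16%, limit read from the data, passing the limit was not always enough; inconclusive = exactly half of the replicate wells pass the set limit; inactive = fewer than half of replicates pass the limit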;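 also: 0% = DMSO wells and 100% = Ran loaded with GDP instead of GTP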
Active calls of the source: *; ? = inconclusive; / = not tested or not shown; + = active, no number.

SMILES | Runt-CBFb FRET | PfM18AAP inh | Hck-Nef inh | RBBP9 inhibitor | Runt-SMMHC FRET | RanGTP-Impb inh
NC(=O)C1(N2CCCCC2)CCN(C(=S)Nc2ccc(F)c(Cl)c2)CC1 | -1.5 | -2.9 | 10.3 | 3.5 | -3.9 | 0.2
COC(=O)c1cc2c(ccc3ccccc32)oc1=O | / | / | / | / | / | 84.3*
CCOC(=O)c1ccc(NC2=CC(=O)CC(c3ccco3)C2)cc1 (stereo unspecified) | -0.5 | 11.2 | -21.4 | -9.7 | -1.4 | 10.1
CC1CCCN(Cc2c(O)ccc3c4c(c(=O)oc23)CCCC4)C1 (stereo unspecified) | 44.6 | 2.7 | 64.4* | -7.5 | 78.7* | 10.4
O=S(=O)(c1cc(Cl)ccc1Cl)N1CCN(c2ccccn2)CC1 | / | -1.1 | / | / | / | -1.0
CN(C)CC(C)(C)CNS(=O)(=O)c1ccc(OC(F)(F)F)cc1 | 0.2 | -0.6 | 3.7 | 4.2 | 3.3 | -1.2
CCOC(=O)c1cc2c(=O)n3ccccc3nc2n(CCCOC)c1=NC(=O)c1ccncc1 | 64.8* | 3.4 | 34.4 | 4.2 | 92.2* | 0.0
COc1ccc(-c2cc(C(=O)N(C)Cc3ccc(F)cc3)c3ccccc3n2)cc1OC | / | -0.1 | / | / | / | 1.2
CCN(CC)Cc1c(O)c(Cl)cc2c(C)cc(=O)oc12 | 76.0* | 6.4 | + | 0.0 | 137.6* | 13.2
CC(C)(C)c1ccc(/C=N/Nc2cccc(C(=O)O)c2)cc1 | 0.3 | 30.5* | 4.0 | 3.9 | 2.3 | 0.9
O=C(O)CCCC(=O)N1CCN(c2nc(-c3ccccc3Cl)c3cc(Br)ccc3n2)CC1 | / | -3.8 | / | / | / | 35.4*
Cc1c(Cc2ccccc2)c(=O)oc2c(CN(C)C)c(O)c(Cl)cc12 | 126.4* | 0.8 | 116.0* | -1.2 | 89.5* | 70.7*
Cc1cc(=O)oc2c(CN(CC(C)C)CC(C)C)c(O)ccc12 | 42.5 | -7.2 | 63.3* | 7.7 | 76.6* | 0.1
[O-][n+]1c2ccccc2cc2ccccc21 | / | / | / | / | / | 79.0*
CCN(C(=O)COC(=O)c1cc(=O)c2ccccc2o1)c1c(N)n(Cc2ccccc2)c(=O)[nH]c1=O | / | / | / | / | / | 1.5
O=C(CSc1nc2[nH]ncc2c(=O)n1-c1ccccc1)NCCc1ccccc1 | -1.7 | 15.3 | 18.2 | -2.8 | -1.7 | 0.0
C/C(=N\N=C(/C)c1cccc(N)c1)c1cccc(N)c1 | / | / | / | / | / | 1.1
COc1ccc(C)cc1NC(=O)C1CCN(C(=O)C2CC(=O)N(c3ccc(C)cc3)C2)CC1 (stereo unspecified) | / | -9.3 | / | / | / | 1.1
Cc1cc(C)cc(-n2c3nc4ccccc4nc3c3c(=O)n(Cc4ccco4)cnc32)c1 | 32.8 | -4.0 | 7.5 | -9.1 | / | 18.8*
CCC(=O)Nc1cccc(C2=NOC3(C2)C[C@@H](C(N)=O)N(C(=O)CC(c2ccccc2)c2ccccc2)C3)c1 (stereo partly specified) | 2.1 | / | 27.4 | / | -4.3 | -3.5
Cc1cccn2c(=O)c3cc(C(=O)NCCN4CCOCC4)c(=N)n(CCN4CCOCC4)c3nc12 | / | 16.6 | / | / | / | 127.8*
O=C(CCN1C(=O)/C(=C\c2ccco2)SC1=S)Nc1ccc(C(=O)O)c(O)c1 | / | 29.8* | / | / | / | 3.1
NS(=O)(=O)c1ccc(N2N=C(c3ccccc3)CC2c2ccc(F)cc2)cc1 (stereo unspecified) | 4.9 | 4.8 | 60.1* | -8.7 | 23.5 | 0.0
CC(=O)c1cccc(NC(=O)CCc2nnc3ccc(N4CCOCC4)nn23)c1 | / | 2.8 | / | / | / | -0.9
Cc1ccc2cc(C#N)c(N3CCN(C(=O)c4ccccc4)CC3)nc2c1 | / | 8.1 | / | / | / | 7.1
SMILES | Runt-CBFb FRET | PfM18AAP inh | Hck-Nef inh | RBBP9 inhibitor | Runt-SMMHC FRET | RanGTP-Impb inh
COc1cc(/C=N/NC(=O)NC23CC4CC(CC(C4)C2)C3)ccc1O | / | 8.6 | / | / | / | 0.0
O=C(OCCCN1CCOCC1)c1ccc(O)c(O)c1 | 6.5 | 43.6* | -23.3 | -5.3 | 0.5 | 1.5
COc1cccc(/C=N/Nc2nn3cnnc3c3ccccc23)c1O | -2.5 | 30.9* | -0.7 | -6.4 | -7.6 | -4.0
Oc1ccc(C23CC4CC(CC(C4)C2)C3)cc1O | / | 90.2* | / | / | / | -1.2
C=CCc1cccc(C=Nc2cc(Br)ccc2O)c1O | 28.0 | 9.6 | 6.0 | 4.5 | 22.5 | 1.4
Cc1cc(=O)oc2c(CN3CCCC3)c(O)c(Cl)cc12 | / | 7.7 | / | / | / | 6.5
Cc1ccc(N=Nc2c(N)[nH]n3c(=O)cc(-c4ccccc4)nc23)cc1 | -11.4 | -10.6 | 1.1 | -1.6 | -9.2 | /
Cc1cccn2c(=O)c3cc(C(=O)NCCN4CCOCC4)c(=N)n(Cc4ccc(F)cc4)c3nc12 | / | 5.8 | / | / | / | 161.9*
